Experimental data as given in ChEMBL document CHEMBL1131236, “Antitumor agents. 185. Synthesis and biological evaluation of tridemethylthiocolchicine analogues as novel topoisomerase II inhibitors” (J Med Chem, 1998).
≈ marks a conversion by molar mass, not a printed value.

What was measured:
DNA topoisomerase II [1] = molecular target: T1, DNA topoisomerase II (Homo sapiens, UniProt P11388+Q02880); test: In vitro inhibitory activity at 100 uM against topoisomerase II measured as ATP-dependent unknotting of P4 DNA compared to enzyme and DNA control.; assay type: protein assay
Tubulin = assay type: protein-complex assay
[2] = molecular target: T2, DNA topoisomerase 1 (Homo sapiens) (UniProt P11387); test: In vitro inhibitory activity at 100 uM against topoisomerase I measured as ATP-independent relaxation of supercoiled plasmid DNA compared to enzyme and DNA control.
T2 sequence (whole entry): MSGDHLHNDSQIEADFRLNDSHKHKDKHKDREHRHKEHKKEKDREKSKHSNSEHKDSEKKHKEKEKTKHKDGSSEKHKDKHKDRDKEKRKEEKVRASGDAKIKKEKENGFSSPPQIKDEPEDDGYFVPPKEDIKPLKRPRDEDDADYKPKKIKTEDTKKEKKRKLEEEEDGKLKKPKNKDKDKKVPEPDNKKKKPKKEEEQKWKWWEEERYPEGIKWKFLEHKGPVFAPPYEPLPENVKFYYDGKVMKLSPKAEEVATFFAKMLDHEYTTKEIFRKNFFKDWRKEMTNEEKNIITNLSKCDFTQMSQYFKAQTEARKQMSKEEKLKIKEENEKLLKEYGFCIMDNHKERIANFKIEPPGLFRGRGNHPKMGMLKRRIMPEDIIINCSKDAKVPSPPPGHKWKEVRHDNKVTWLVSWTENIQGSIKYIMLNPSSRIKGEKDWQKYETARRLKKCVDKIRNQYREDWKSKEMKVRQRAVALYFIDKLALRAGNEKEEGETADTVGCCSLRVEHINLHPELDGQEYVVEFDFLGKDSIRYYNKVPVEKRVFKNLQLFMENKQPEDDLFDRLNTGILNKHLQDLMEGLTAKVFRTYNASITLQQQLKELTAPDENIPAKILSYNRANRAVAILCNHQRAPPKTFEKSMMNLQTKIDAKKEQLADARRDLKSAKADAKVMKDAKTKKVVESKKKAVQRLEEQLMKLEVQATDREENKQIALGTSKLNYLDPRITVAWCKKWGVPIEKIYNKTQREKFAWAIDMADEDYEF

CAKI-1 [3] = test: In vitro growth inhibition of CAKI-1, Kidney carcinoma; assay type: functional, cell-based; conditions: Homo sapiens
Outline: (§1)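 Human tumor lines screened in-house: KB, A549, MCF-7, CAKI-1 and SK-MEL-2. Read-out was SRB staining with absorbance at 562 nm.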

MCF7 [4] = test: In vitro growth inhibition of MCF-7, breast adenocarcinoma.; assay type: functional, cell-based; conditions: Homo sapiens; outline: as §1
SK-MEL-2 [5] = test: In vitro growth inhibition of SK-MEL-2, malignant melanoma.; assay type: functional, cell-based; conditions: Homo sapiens; outline: as §1
A549 [6] = test: In vitro growth inhibition of A549, lung carcinoma.; assay type: functional, cell-based; conditions: Homo sapiens; outline: as §1
KB [7] = test: In vitro growth inhibition of KB, epidermoid carcinoma of the nasopharynx.; assay type: functional, cell-based; conditions: Homo sapiens; outline: as §1
KB [8] = test: In vitro epidermoid carcinoma of the nasopharynx; assay type: functional, Homo sapiens; outline: as §1
DNA topoisomerase II [9] = molecular target: T1, DNA topoisomerase II; test: (§2) In vitro activity against mammalian topoisomerase II measured as ATP-dependent unknotting of P4 DNA compared to enzyme and DNA control; assay type: protein assay
Outline: (§3)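 Topo II inhibition read as ATP-dependent unknotting of P4 DNA, compared with enzyme-only and DNA-only control reactions.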

CAKI-1 [10] = test: In vitro percent inhibition of CAKI-1, Kidney carcinoma; assay type: functional, Homo sapiens; parameters: concentration or dose not given beside the values
SK-MEL-2 [11] = test: In vitro percent inhibition of SK-MEL-2 cells, malignant melanoma.; assay type: functional, Homo sapiens; parameters: concentration or dose not given beside the values
KB [12] = test: In vitro growth inhibition of KB, epidermoid carcinoma of the nasopharynx; assay type: functional, cell-based; conditions: Homo sapiens; outline: as §1
MCF7 [13] = test: In vitro percent inhibition of MCF-7, breast adenocarcinoma.; assay type: functional, Homo sapiens
A549 [14] = test: In vitro growth inhibition of A549, lung carcinoma; assay type: functional, cell-based; conditions: Homo sapiens; outline: as §1
A549 [15] = test: In vitro percent inhibition of A549, lung carcinoma; assay type: functional, Homo sapiens
Tubulin alpha chain = Tubulin alpha chain (Sus scrofa, UniProt P02550); test: In vitro inhibition of mammalian tubulin polymerization by 50%; Inactive
Tubulin alpha chain, sequence (P02550 whole entry, looked up): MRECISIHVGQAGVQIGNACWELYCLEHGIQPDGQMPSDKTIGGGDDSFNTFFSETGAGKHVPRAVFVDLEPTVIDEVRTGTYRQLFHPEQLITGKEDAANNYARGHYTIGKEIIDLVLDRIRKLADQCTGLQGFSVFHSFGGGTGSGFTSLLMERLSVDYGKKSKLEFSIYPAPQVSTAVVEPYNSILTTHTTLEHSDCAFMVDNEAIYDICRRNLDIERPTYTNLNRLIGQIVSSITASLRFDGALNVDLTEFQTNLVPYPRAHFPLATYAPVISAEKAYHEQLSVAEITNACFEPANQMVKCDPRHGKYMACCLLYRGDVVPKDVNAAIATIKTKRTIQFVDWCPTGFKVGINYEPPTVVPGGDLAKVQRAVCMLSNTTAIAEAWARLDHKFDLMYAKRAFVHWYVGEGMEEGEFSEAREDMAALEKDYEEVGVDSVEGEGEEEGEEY

A549 [16] = test: In vitro percent inhibition of A549, lung carcinoma.; Range 18-43
MCF7 [17] = test: In vitro percent inhibition of MCF-7, breast adenocarcinoma.; Range 23-48; assay type: functional, Homo sapiens
CAKI-1 [18] = test: In vitro percent inhibition of CAKI-1, Kidney carcinoma; Range 12-38; assay type: functional, Homo sapiens
SK-MEL-2 [19] = test: In vitro percent inhibition of SK-MEL-2 cells, malignant melanoma.; Range 26-41; assay type: functional, Homo sapiens
SK-MEL-2 [20] = test: In vitro percent inhibition of growth of SK-MEL-2, malignant melanoma; assay type: functional, Homo sapiens
DNA topoisomerase II [21] = molecular target: T1, DNA topoisomerase II; test: as §2; assay type: protein assay; conditions: concentration not given here; outline: as §3
SK-MEL-2 [22] = test: In vitro growth inhibition of SK-MEL-2, malignant melanoma; assay type: functional, cell-based; conditions: Homo sapiens; outline: as §1
CAKI-1 [23] = test: In vitro percent inhibition of growth of CAKI-1, Kidney carcinoma; assay type: functional, Homo sapiens
[24] = molecular target: T2, DNA topoisomerase 1 (Homo sapiens); test: In vitro inhibition against topoisomerase I activity Measured as ATP independent relaxation of supercoiled plasmid DNA compared to enzyme and DNA control reaction relative to Camptothecin (100 uM)
Outline: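 Topo I inhibition read as ATP-independent relaxation of supercoiled plasmid DNA, compared with enzyme and DNA control reactions. Camptothecin at 100 μM was the positive control.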

SMILES	inhibition (DNA topoisomerase II [1]) [%]	IC50 (Tubulin) [µM]	inhibition [2] [%]	EC50 (CAKI-1 [3]) [µg/mL]	EC50 (MCF7 [4]) [µg/mL]	EC50 (KB [7]) [µg/mL]	further results
CSc1ccc2c(cc1=O)[C@@H](NC(=O)c1cc([N+](=O)[O-])cc([N+](=O)[O-])c1)CCc1cc(O)c(O)c(O)c1-2	100	> 40	0				
CSc1ccc2c(cc1=O)[C@@H](NC(=O)c1ccc(CBr)cc1)CCc1cc(O)c(O)c(O)c1-2	100	> 40	0				
CSc1ccc2c(cc1=O)[C@@H](NC(=O)c1ccc(NC(=O)C34CCC(C)(C(=O)O3)C4(C)C)cc1)CCc1cc(O)c(O)c(O)c1-2 (stereo partly specified)	0	> 40	0				
COc1cc2c(c(OC)c1OC)-c1ccc(OC)c(=O)cc1[C@@H](NC(C)=O)CC2 [COLCHICINE]				0.4 (≈ 1 µM)	> 0.4	0.002 (≈ 0.00501 µM)	EC50 (SK-MEL-2 [5]): 0.008 µg/mL (≈ 0.02 µM); EC50 (A549 [6]): 0.022 µg/mL (≈ 0.0551 µM)
CSc1ccc2c(cc1=O)[C@@H](NC(C)=O)CCc1cc(O)c(O)c(O)c1-2					13.6 (≈ 36.4 µM)		Inhibition (KB [8]): 0%; IC50 (DNA topoisomerase II [9]): 9 µM; Inhibition (CAKI-1 [10]): 22%; Inhibition (SK-MEL-2 [11]): 0%; EC50 (KB [12]): > 17.8 µg/mL
CSc1ccc2c(cc1=O)[C@@H](NC(=O)c1ccc([N+](=O)[O-])cc1)CCc1cc(OC(=O)C(C)C)c(OC(=O)C(C)C)c(OC(=O)C(C)C)c1-2	0	> 40	0	> 27.6	> 27.6	25.5 (≈ 36.9 µM)	Inhibition (MCF7 [13]): 43%; EC50 (SK-MEL-2 [5]): 27.6 µg/mL (≈ 40 µM); Inhibition (CAKI-1 [10]): 17%; EC50 (A549 [14]): > 27.6 µg/mL; Inhibition (A549 [15]): 19%
CSc1ccc2c(cc1=O)[C@@H](NC(=O)c1ccc(Cl)cc1)CCc1cc(O)c(O)c(O)c1-2	100	> 40	0				
CCCCCC(=O)N[C@H]1CCc2cc(O)c(O)c(O)c2-c2ccc(SC)c(=O)cc21	100	> 40	0				
CSc1ccc2c(cc1=O)[C@@H](NC(=O)c1cccc([N+](=O)[O-])c1)CCc1cc(O)c(O)c(O)c1-2	100	> 40	0				
COc1cc([C@@H]2c3cc4c(cc3[C@@H](O[C@@H]3O[C@@H]5CO[C@@H](C)O[C@H]5[C@H](O)[C@H]3O)[C@H]3COC(=O)[C@H]23)OCO4)cc(OC)c1O [ETOPOSIDE]							IC50 (Tubulin alpha chain): Not Active
CSc1ccc2c(cc1=O)[C@@H](NC(=O)c1ccc([N+](=O)[O-])cc1)CCc1cc(OC(C)=O)c(OC(C)=O)c(OC(C)=O)c1-2	0	> 40	0	> 0.3	> 0.15	2.7 (≈ 4.45 µM)	Inhibition (A549 [16]): 18%; Inhibition (MCF7 [17]): 23%; EC50 (SK-MEL-2 [5]): > 0.3 µg/mL; Inhibition (CAKI-1 [18]): 12%; EC50 (A549 [6]): > 0.15 µg/mL; Inhibition (SK-MEL-2 [19]): 26%
CSc1ccc2c(cc1=O)[C@@H](NC(=O)C13CCC(C)(C(=O)O1)C3(C)C)CCc1cc(O)c(O)c(O)c1-2 (stereo partly specified)	0	> 40	0				
COC(=O)Oc1cc2c(c(OC(=O)OC)c1OC(=O)OC)-c1ccc(SC)c(=O)cc1[C@@H](NC(=O)c1ccc([N+](=O)[O-])cc1)CC2		> 40		> 26.2	13.1 (≈ 20 µM)	6.5 (≈ 9.93 µM)	Inhibition (SK-MEL-2 [20]): 44%; inhibition (DNA topoisomerase II [21]): 0%; EC50 (SK-MEL-2 [22]): > 26.2 µg/mL; Inhibition (CAKI-1 [23]): 38%; inhibition [24]: 0%; EC50 (A549 [6]): 24.2 µg/mL (≈ 37 µM)
